From article PMC4885108 (Journal of medicinal chemistry, 2016)
Like-named read-outs stand apart in the source and are kept apart here.

Key:
S. aureus = assay: MBC determination, three strains of S. aureus together; type: cell-based
MRSA NRS70 = assay: Mouse neutropenic thigh infection model; type: in vivo; conditions: thighs harvested at 24 h
[1] = Compound levels in plasma and uninfected thighs in the neutropenic thigh model; type: in vivo, mouse; conditions: for levels in plasma / levels in the thighs (uninfected): 24 h after infection (7 h after the last dose)
S. oralis ATCC 9811 = conditions: ref 22 (Bouley et al.); cited from earlier work
S. pyogenes ATCC 49399 = conditions: ref 22 (Bouley et al.); cited from earlier work
B. cereus ATCC 13061 = conditions: ref 22 (Bouley et al.); cited from earlier work
[2] = test system: B. licheniformis ATCC 12759; conditions: ref 22 (Bouley et al.); cited from earlier work
E. faecalis ATCC 29212 = conditions: quality control strain; ref 22 (Bouley et al.); cited from earlier work
E. faecalis 99 = conditions: vancomycin-resistant clinical isolate; ref 22 (Bouley et al.); cited from earlier work
red blood cells [3] = conditions: at 64 μg/mL; ref 22 (Bouley et al.); cited from earlier work
red blood cells [4] = assay: Hemolysis assay; type: cell-based, human; conditions: at 64 μg/mL, Triton-X as positive control
Fast PK studies = type: in vivo; conditions: mouse, plasma, iv
Method in brief: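 Female ICR mice (n = 2 per time point) got one tail-vein iv injection of 5, 10 or 20 mg/kg in 25% DMSO/65% propylene glycol/10% water. Plasma was precipitated with acetonitrile containing internal standard, then run by UPLC-UV or MRM against 0–50 μg/mL calibration curves. AUC and CL came from noncompartmental analysis.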

S. aureus strains = assay: MIC, all S. aureus strains tested; type: cell-based; conditions: Staphylococcus aureus, read-out: MIC for all S. aureus strains tested
Method in brief: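 CLSI broth microdilution: 2-fold serial compound dilutions in cation-adjusted Mueller–Hinton broth, set up in triplicate. Inoculum 5 × 10^5 CFU/mL.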

Full PK study = type: in vivo, mouse; conditions: 10 mg/kg
[5] = 20 mg/kg subcutaneously every 8 h
[6] = 10 mg/kg, fast PK AUC0–last, mice, single iv dose 10 mg/kg

Q: With `N#Cc1ccc(/C=C/c2nc3ccccc3c(=O)n2-c2cccc(C(=O)O)c2)cc1` [Compound 2, (E)-3-(3-Carboxyphenyl)-2-(4-cyanostyryl)quinazolin-4(3H)-one] as the compound, how does the “fold difference between MIC and MBC” value (S. aureus) read?
A: > 4 fold

Q: And the “lowering of the bacterial load compared to the negative control” value (MRSA NRS70; [5])?
A: not able to achieve statistically significant efficacy

Q: What about the levels in plasma ([1]; 20 mg/kg sc every 8 h) of the same compound?
A: 1130 ± 1070 ng/mL

Q: What about the “levels in the thighs (uninfected)” value ([1]; 20 mg/kg sc every 8 h) of the same compound?
A: 24 ± 23 ng/mL

Q: And the “MIC S. oralis ATCC 9811” value (S. oralis ATCC 9811)?
A: >128 µg/mL

Q: And the “MIC S. pyogenes ATCC 49399” value (S. pyogenes ATCC 49399)?
A: >128 µg/mL

Q: What about the “MIC B. cereus ATCC 13061” value (B. cereus ATCC 13061) of the same compound?
A: >128 µg/mL

Q: What about the “MIC B. licheniformis ATCC 12759” value [2] of the same compound?
A: >128 µg/mL

Q: And the “MIC E. faecalis ATCC 29212” value (E. faecalis ATCC 29212)?
A: >128 µg/mL

Q: And the “MIC E. faecalis 99” value (E. faecalis 99)?
A: >128 µg/mL

Q: And the hemolysis (red blood cells [3])?
A: <1%

Q: What does the source list for `O=c1c2ccccc2nc(/C=C/c2ccc(F)cc2)n1-c1cccc(O)c1` [Compound 5, (E)-3-(3-Hydroxyphenyl)-2-(4-fluorostyryl)quinazolin-4(3H)-one]?
A: hemolysis (red blood cells [4]): no significant hemolytic activity; clearance (Fast PK studies; 5 mg/kg): 11 mL/min/kg; clearance at 8 h (Fast PK studies; 5 mg/kg): 10.7 mL/min/kg

Q: What does the source list for `N#Cc1ccc(/C=C/c2nc3ccccc3c(=O)n2-c2cccc(O)c2)cc1` [Compound 15, (E)-3-(3-Hydroxyphenyl)-2-(4-cyanostyryl)quinazolin-4(3H)-one]?
A: AUC(0-t) (Fast PK studies; 5 mg/kg): 450 ng·h/mL; clearance at 8 h (Fast PK studies; 5 mg/kg): 186 mL/min/kg

Q: Which results are given for `C#Cc1ccc(/C=C/c2nc3ccccc3c(=O)n2-c2cccc(C(=O)O)c2)cc1` [Compound 27, (E)-3-(3-Carboxyphenyl)-2-(4-ethynylstyryl)quinazolin-4(3H)-one]?
A: MIC (S. aureus strains): ≤ 0.5 µg/mL; fold difference between MIC and MBC (S. aureus): > 4 fold; clearance (Fast PK studies; 10 mg/kg): 6.4 mL/min/kg; AUC(0-t) (Full PK study; ICR, mouse, plasma, iv): 25700 ng·h/mL; clearance (Full PK study; ICR, mouse, plasma, iv): 6.4 mL/min/kg; volume of distribution (Vd), fold higher than compound 2 (Full PK study; mice, iv): 10 fold; Cmax after po administration, fold higher than compound 2 (Full PK study; mice, po): 2 fold; lowering of the bacterial load compared to the negative control (MRSA NRS70; [5]): statistically significant lowering of the bacterial load; levels in plasma ([1]; 20 mg/kg sc every 8 h): 2430 ± 1640 ng/mL; levels in the thighs (uninfected) ([1]; 20 mg/kg sc every 8 h): 220 ± 170 ng/mL; levels in thighs, fold higher than compound 2 ([1]; 24 h after infection, 20 mg/kg sc every 8 h): 9 fold

Q: With `O=C(O)c1cccc(-n2c(/C=C/c3ccc(F)cc3)nc3ccccc3c2=O)c1` [Compound 30, (E)-3-(3-Carboxyphenyl)-2-(4-fluorostyryl)quinazolin-4(3H)-one] as the compound, how does the clearance at 8 h (Fast PK studies; 20 mg/kg) read?
A: 7.8 mL/min/kg

Q: With `CC(=O)Nc1cccc(-n2c(/C=C/c3ccc(F)cc3)nc3ccccc3c2=O)c1` [Compound 42, (E)-3-(3-Acetamidophenyl)-2-(4-fluorostyryl)quinazolin-4(3H)-one] as the compound, how does the clearance (Fast PK studies; 10 mg/kg) read?
A: 88 mL/min/kg

Q: What about the AUC(0-t) (Fast PK studies; [6]) of the same compound?
A: 4730 ng·h/mL

Q: With `CS(=O)(=O)Nc1cccc(-n2c(/C=C/c3ccc(F)cc3)nc3ccccc3c2=O)c1` [Compound 43, (E)-3-(3-Methylsulfonamidophenyl)-2-(4-fluorostyryl)-quinazolin-4(3H)-one] as the compound, how does the clearance (Fast PK studies; 10 mg/kg) read?
A: 28 mL/min/kg

Q: And the AUC(0-t) (Fast PK studies; [6])?
A: 13700 ng·h/mL

Q: For `N#Cc1ccc(/C=C/c2nc3ccccc3c(=O)n2-c2cccc(N)c2)cc1` [Compound 50, (E)-3-(3-Aminophenyl)-2-(4-cyanostyryl)quinazolin-4(3H)-one], which hemolysis (red blood cells [4]) is on record?
A: some hemolysis

Q: And the clearance at 8 h (Fast PK studies; 10 mg/kg)?
A: 25 mL/min/kg

Q: Which clearance at 8 h (Fast PK studies; 5 mg/kg) does the source give for `CC(=O)Nc1cccc(-n2c(/C=C/c3ccc(C#N)cc3)nc3ccccc3c2=O)c1` [Compound 52, (E)-3-(3-Acetamidophenyl)-2-(4-cyanostyryl)quinazolin-4(3H)-one] here?
A: 131 mL/min/kg

Q: With `CC(=O)NCc1cccc(-n2c(/C=C/c3ccc(C#N)cc3)nc3ccccc3c2=O)c1` [Compound 53, (E)-3-(3-(Acetamidomethyl)phenyl)-2-(4-cyanostyryl)-quinazolin-4(3H)-one] as the compound, how does the clearance at 8 h (Fast PK studies; 10 mg/kg) read?
A: 35 mL/min/kg

Q: For `CS(=O)(=O)Nc1cccc(-n2c(/C=C/c3ccc(C#N)cc3)nc3ccccc3c2=O)c1` [Compound 54, (E)-3-(3-Methylsulfonamidophenyl)-2-(4-cyanostyryl)-quinazolin-4(3H)-one], which clearance at 8 h (Fast PK studies; 5 mg/kg) is on record?
A: 162 mL/min/kg

Q: For `N#Cc1ccc(/C=C/c2nc3ccccc3c(=O)n2-c2cccc(C(=O)NCCO)c2)cc1` [Compound 57, (E)-3-(3-(2-Hydroxyethyl)carbomylphenyl)-2-(4-cyanostyryl)quinazolin-4(3H)-one], which clearance at 8 h (Fast PK studies; 10 mg/kg) is on record?
A: 29 mL/min/kg

Q: With `CC(=O)NC[C@H]1CN(c2ccc(N3CCOCC3)c(F)c2)C(=O)O1` [linezolid, reference compound] as the compound, how does the “lowering of the bacterial load compared to the negative control” value (MRSA NRS70; 10 mg/kg subcutaneously every 8 h) read?
A: statistically significant lowering of the bacterial load

Q: And the levels in plasma ([1]; 10 mg/kg sc every 8 h)?
A: not quantifiable

Q: And the “levels in the thighs (uninfected)” value ([1]; 10 mg/kg sc every 8 h)?
A: not quantifiable
